From PubChem
Candida biofilm: kills Candida albicans biofilms | C. albicans biofilm + clotrimazole, Alamar Blue | inhibition, % at 6 µM | 85,000 tested, 0.14% active;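 active = inhibition above 20%; inactive = inhibition below 20%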;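 note: preformed 24 hr biofilms exposed to compound for 48 hr; 0% = biofilm without compound and 100% = blank killed by clotrimazole plus chlorhexidine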
PostGolgi ctrl: growth of the yeast control strain, post-Golgi counter-screen | inhibition, % at 10 µM | 98,000 tested, 5% active | efflux-deficient yeast background strain, growth absorbance A615, 16 h
PostGolgi yeast: growth inhibition of a yeast mutant, post-Golgi transport screen; post-Golgi transport phenotypic cell assay; inhibition, % at 10 µM; 98,000 tested, 0.9% active;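 note: yeast cells grown in 1536-well plates; yeast grown about 18 h at 30C before absorbance read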
tolC growth inh: growth inhibitors of E. coli BW25113 tolC mutant. growth inhibition, % at 10 µM (by protocol). OD615. 65,000 tested, 2.2% active;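 active = growth inhibition at or above a cutoff equal to the mean over every tested compound plus 3 SD, cut at about 60% in these data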;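 note: growth measured after 20 h incubation at 37 °C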
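Signal: optical density read at 615 nm; Assay system: E. coli ΔtolC::kan strain BW25113; Times: 20 h incubation with compound, 37 °C; Dosing: 10 µM final, single dose.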
FAK blocker: inhibitors of human focal adhesion kinase | Q05397 | biochemical FAK kinase activity assay | inhibition, %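 (tested at 7 µM)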 | 97,000 tested, 0.84% active | AID 727; in the data active = inhibition above about 19%;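 note: 0% = DMSO and 100% = reference compound high control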
Pyk2 oligo antag: blocks oligomerization of human Pyk2 in cells; AID 1347419; Q14289; Q293 cells, Pyk2 FERM NanoBiT luminescence; active compounds read low; 99,000 tested, 0.83% active; z-score (the deposit names both 25 µM and 10 µM);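 active = Z-score of -3 or lower, scaled per plate to the spread of control and sample wells; inactive = z-score above -3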;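 note: negative z-score means lost luminescence so less FERM oligomerization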
* marks the source's active call; other numbers are inactive results; · = no result shown. Compounds with a hit are over-represented: about 6.9% of the library has one in this group of screens. Cut-off read from the data, not from the text of the source, unless noted: active = inhibition above about 30%; inactive = the rest.

SMILES | Candida biofilm | PostGolgi ctrl | PostGolgi yeast | tolC growth inh | FAK blocker | Pyk2 oligo antag
CC(C)=CCc1c(O)ccc(C(=O)Cc2ccccc2)c1O | · | 34* | 7 | · | 1 | -2.9
COC(=O)c1[nH]c2ccc(Br)cc2c1NC(=O)CN1CCCc2ccccc21 | 0 | 69* | 0 | · | 6 | -0.21
COCC(C)n1c(C)cc(C(=O)COC(=O)c2ccc3ncsc3c2)c1C (centres undefined) | 10 | 15 | 2 | 13 | -1 | 0.5
Cc1ccc(N2CC(C(=O)Oc3cccc(N4C(=O)CCC4=O)c3)CC2=O)cc1 (centres undefined) | -3 | -1 | -1 | -15 | -1 | -0.2
Cc1occc1C(=O)Nc1ccc2ccccc2c1 | 4 | 52* | -3 | 12 | 4 | -0.74
Cc1ccc(C)c(C(=O)NCCN(C)C)c1 | 5 | 9 | -7 | -13 | -6 | 0.87
CC(C)(C)c1ccc(-c2nc(-c3ccncc3)no2)cc1 | 1 | · | · | · | 1 | 0.73
Cc1ccccc1NC(=S)NCc1ccc2c(c1)OCO2 | · | 38* | 5 | · | 3 | -1
O=C(N/N=C/c1cccc(Oc2ccccc2)c1)c1ccccc1Br | · | 33* | -4 | · | 4 | -2.4
CC1CCCC(C)N1C(=O)Cn1cc(/C=C2/C(=O)Nc3ccccc32)c2ccccc21 (centres undefined) | -1 | 82* | 0 | · | 5 | -3
O=C(CCCn1c(=S)[nH]c2ccccc2c1=O)NC1CCCC1 | -1 | -2 | 1 | -6 | 0 | -1.2
Cc1ccc(C(=O)CC(C(=O)O)n2ccc(C)n2)cc1 (centres undefined) | 4 | 2 | 4 | -20 | -10 | -0.5
CCOC(=O)N1CCN(C(=O)c2cnc(Nc3ccccc3OC)c3ccccc23)CC1 | 10 | -5 | 0 | 10 | · | -1.9
Cc1ccc(OCC(O)Cn2c3ccccc3c3ccccc32)cc1 (centres undefined) | · | 41* | -1 | · | -2 | -0.37
Cc1ccc2c(c1)c1c(n2CC(O)Cn2c(C)nc3ccccc32)/C(=N\O)CCC1 (centres undefined) | 6 | 23 | -9 | 78* | 4 | -0.01
CCCCCCCCCCCCCCCC[n+]1ccc(C(N)=O)cc1 | · | · | · | · | · | -0.31
Nc1nncn1C(=O)CCCN1C(=O)c2ccccc2C1=O | -1 | 6 | -1 | 96* | 0 | 0.26
COc1ccc(C(C(O)C(=O)c2c[nH]c3ccccc23)N2CCN(c3ccc(OC)cc3)CC2)cc1 (centres undefined) | -7 | -7 | -6 | 76* | -2 | -0.13
O=C(Nc1ccc2nc(-c3ccco3)c(-c3ccco3)nc2c1)NC1CC1 | 8 | · | · | · | 92* | -0.13
CC(C)n1c(C(=O)OCC(=O)NCc2ccc3c(c2)OCO3)cc2sccc21 | 3 | 37* | 0 | 58 | 5 | -1.4
COc1cccc(C2NC(CCSC)(C(=O)O)C3C(=O)N(C(C)C)C(=O)C23)c1O (centres undefined) | 6 | 40* | -9 | -23 | -1 | ·
O=P(OC1CCCCC1)(OC1CCCCC1)C(O)c1c(Cl)cccc1Cl (centres undefined) | 2 | 36* | -3 | · | 8 | -1
COC(=O)c1cc(OC)c(OC)cc1NC(=O)CC1CCCCC1 | 2 | 42* | 2 | 14 | 0 | -1.9
CCN(CC)CCOC(=O)C1(c2ccc(OC)c(OC)c2)CCCC1 | 4 | 50* | -1 | 7 | 0 | 0.26
Cc1c(C(=O)NCc2ccc3c(c2)OCO3)oc2ccc(Br)cc12 | · | 26 | 7 | · | 1 | 0.26
SMILES | Candida biofilm | PostGolgi ctrl | PostGolgi yeast | tolC growth inh | FAK blocker | Pyk2 oligo antag
Cc1cc(S(=O)(=O)Nc2ccccc2C(=O)O)ccc1Cl | 11 | 6 | -2 | 32 | -3 | 0.22
Oc1ccc(/C=N/Nc2nccnc2Cl)cc1 | 1 | 3 | -3 | · | -1 | 0.31
Cc1sc2nc(CSc3nnc(Cc4cccs4)n3C3CCCCC3)[nH]c(=O)c2c1C | 1 | -4 | 7 | 38 | -2 | -0.46
COC(=O)C(CCSC)NC(=O)Cn1ncc2c(=O)oc3ccc(C)cc3c21 (centres undefined) | 4 | 14 | -12 | -8 | · | ·
Cc1ccc(NS(=O)(=O)c2ccc(OCC(=O)N3CCOCC3)cc2)cc1 | 4 | 33* | 2 | · | -3 | 0.56
COc1cc(C(=O)NCCC(=O)NCCCN2CCCCC2)cc(OC)c1OC | · | 1 | 0 | -20 | · | -0.75
c1cnc2ccc(C(c3nnnn3C3CCCC3)N3CCSCC3)cc2c1 (centres undefined) | 2 | · | · | · | 1 | -0.39
Cc1cc(C)cc(NS(=O)(=O)c2cnc(Cl)c(Cl)c2)c1 | · | 43* | 2 | · | -2 | 0.21
CCOC(=O)c1c(C)c(C(=O)Nc2cc(OC)ccc2OC)c(C)n1CC | 0 | 28 | 16 | 68* | 0 | -0.13
Cc1ccc(C(=O)NCCSc2ccc(Cl)cc2)cc1[N+](=O)[O-] | · | 36* | 11 | · | 2 | -0.25
COc1cc(NC(=O)C(C)C)ccc1NC(=O)c1ccco1 | 4 | 6 | 0 | -8 | 4 | -0.53
CCc1ccc2[nH]c(=O)c(CN(Cc3ccccc3)C(=O)Nc3ccccc3OC)cc2c1 | 5 | 71* | 19 | · | 2 | -2
CC(=O)N(/N=C1\Sc2ccccc2C1=O)c1ccccc1 | · | 5 | 2 | · | 8 | -1.6
CCCCCc1c(C)nc(Nc2ccccc2)[nH]c1=O | 1 | 24 | 12 | 75* | 8 | -0.27
COC(=O)c1[nH]c2ccc(F)cc2c1NC(=O)CCN1CCN(Cc2ccc3c(c2)OCO3)CC1 | 7 | 6 | 13 | 9 | 0 | 0.18
O=c1c2cc(N3CCOCC3)ccc2[nH]c(=S)n1Cc1ccc(Cl)cc1 | 2 | 40* | 1 | · | -3 | 0.21
COc1ccc(-c2cc(C(=O)N/N=C/c3ccc4c(c3)OCO4)c3ccccc3n2)c(OC)c1 | · | 72* | 37* | · | 8 | -2.4
CCOc1cc(C=O)c(Br)cc1OC1CCCC1 | 8 | 18 | 8 | · | 2 | -0.07
Cc1cc2ncn(N)c2cc1C | 6 | 12 | 6 | -15 | 0 | 0.34
Cc1ccc(NS(=O)(=O)c2cc(C(=O)N3CCOCC3)ccc2C)cc1C | 4 | -5 | -5 | 11 | -3 | -0.68
O=C1CSc2ccc(C(=O)N3CCN(c4ccccn4)CC3)cc2N1 | 3 | 7 | 21 | 0 | 2 | -0.02
COc1ccc2c(=O)c3c(=O)n(Cc4ccco4)c(-c4ccc(C)cc4)nc3oc2c1 | 3 | 44* | 6 | 48 | 8 | -2.1
CC(C)(C)c1ccc(C(=O)CC(=O)c2cc(Cl)ccc2O)cc1 | 3 | 28 | 2 | · | -1 | -1.2
O=C(CSc1ccccc1)Nc1ccc(N2CCOCC2)cc1 | -5 | 4 | 0 | · | -1 | 0.1
O=C(N/N=C/c1cccc(Oc2ccccc2)c1)c1cccc(Br)c1 | · | 31* | 1 | · | -1 | -1.1
COc1cc(OC)cc(C(=O)Nc2ccc(S(=O)(=O)N(C)C)cc2)c1 | -1 | -1 | -4 | 19 | 1 | -0.31
NCCc1nnc(SCc2c(F)cccc2Cl)o1 | 5 | -1 | -3 | -5 | -3 | 0.01
C=CCOC(=O)C(C#N)c1nc2ccccc2nc1N1CCN(c2ccccc2OCC)CC1 (centres undefined) | 5 | · | · | 9 | · | ·
